Compound activity from PubChem.
GSK3beta inhib = human GSK3beta kinase inhibitors, primary screen, biochemical, cell-free homogeneous, HTS. activity score (negative = inhibition), % at 10 µM. actives 0.038% (n = 300,000). Glycogen synthase kinase-3 beta (Homo sapiens), P49841. GST-GSK3beta kinase, ADP-Glo luminescence, 60 min; hits give low values. AID 2097, 2009;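 active means more than half of replicate wells score below -50%, meaning over 50% inhibition versus plate controls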;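 further: 0% = median DMSO wells and -100% = median GW8510 positive control wells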
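test system = GST-tagged human GSK3beta kinase, cell-free | reagent = 25 µM ATP with peptide substrate | dosing = one dose of 10 µM per compound | schedule = 60 min reaction, RT | detection = luminescent ADP-Glo measurement of ADP formed | control set = DMSO neutral wells and GW8510 at 20 µM as positive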
STK33 inh = inhibitors of purified STK33 kinase, primary screen, biochemical, ADP-Glo luminescence, homogeneous, cell-free | actives 0.073% (n = 320,000) | inhibition, % at 10 µM | MBP phosphorylation | AID 2661, 2010 | Serine/threonine-protein kinase 33 (Homo sapiens), Q9BYT3;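 active means inhibition at or above 25%, using the most active replicate where run in duplicate; inactive means inhibition below 25%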
Target sequence (Q9BYT3 whole entry, looked up): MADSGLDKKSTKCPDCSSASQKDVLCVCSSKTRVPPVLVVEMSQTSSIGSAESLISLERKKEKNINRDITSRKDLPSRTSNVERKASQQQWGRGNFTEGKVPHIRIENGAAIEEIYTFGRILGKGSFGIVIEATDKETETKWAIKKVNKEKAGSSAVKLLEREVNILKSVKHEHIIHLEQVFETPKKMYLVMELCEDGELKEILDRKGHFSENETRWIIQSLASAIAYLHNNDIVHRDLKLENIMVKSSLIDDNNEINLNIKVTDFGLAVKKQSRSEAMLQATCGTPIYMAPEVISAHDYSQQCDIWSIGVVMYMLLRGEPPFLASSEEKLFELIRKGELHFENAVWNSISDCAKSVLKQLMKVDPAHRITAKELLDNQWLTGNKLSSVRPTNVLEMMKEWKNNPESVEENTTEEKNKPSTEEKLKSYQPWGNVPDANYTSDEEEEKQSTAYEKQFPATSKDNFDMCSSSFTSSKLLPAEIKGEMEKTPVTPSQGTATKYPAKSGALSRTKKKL
CDK5 inh = inhibitors of human CDK5/p35 kinase, primary screen, biochemical, single concentration | Cyclin-dependent kinase 5 (Homo sapiens) + Cyclin-dependent kinase 5 activator 1 (Homo … | Recombinant CDK5/p35, ADP-Glo luminescence, 60 min | inhibition, % at 10 µM | actives 0.01% (n = 330,000) | AID 488839, 2010;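 active means highest replicate inhibition of at least 50% and at least 75% of replicates reaching 50%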;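 further: plate controls were DMSO neutral control for no effect and GW8510 at 10 µM for full effect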
GSK3 alpha inh = blockers of GSK3A enzyme activity – biochemical, luminescence, cell-free homogeneous, HTS, primary screen; inhibition, % at 10 µM; GSK-3 alpha kinase, ADP-Glo luminescence, 60 min; Glycogen synthase kinase-3 alpha (Homo sapiens), P49840; actives 0.1% (n = 320,000);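 active means more than half of replicates show inhibition above 20%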;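 further: GST-tagged GSK-3 alpha with peptide substrate and 25 µM ATP; 0% = DMSO neutral wells and 100% = GW8510 positive control wells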
DYRK1A inh = rat Dyrk1A kinase inhibitors, primary screen, biochemical, single point, plate reader. actives 0.43% (n = 310,000). inhibition, % at 12.5 µM. ADP-Glo luminescence, NFATc1 peptide. Dual specificity tyrosine-phosphorylation-regulated kinase 1A (Rattus norvegicus), Q63470; in the data active means inhibition above about 50%;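 further: plate controls were vehicle with enzyme for no effect and no enzyme for full effect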
* hit, by the source's call; nt = not tested or not shown. The sample as a whole holds a higher share of hits than the screen did.

SMILES | GSK3beta inhib | STK33 inh | CDK5 inh | GSK3 alpha inh | DYRK1A inh
CCc1nc2sc3c(c2c(=O)n1N)CC(C)(C)OC3 | 1 | 2 | 0 | -2 | 0
COc1ccc(C(=O)O/N=C(\N)c2ccccc2)cc1 | 1 | 26* | 28 | 32 | nt
C#CCOCCOCCOCCNc1nc(N2CCN(C(=O)[C@H]([C@@H](C)CC)n3cc([C@@H](N)Cc4ccc(O)cc4)nn3)CC2)nc(N2CCN(C(=O)[C@H](Cc3ccc(O)cc3)n3cc([C@@H](N)CC(C)C)nn3)CC2)n1 | 1 | -1 | 0 | -5 | -12
COc1cc(CCC(=O)OCC(=O)NC(=O)c2ccc(Cl)cc2)cc(OC)c1OC | 0 | -1 | -2 | 0 | -5
COc1ccc(C(=O)O/N=C(/c2ccccc2)c2ccncc2)cc1 | 1 | -2 | 1 | 2 | -5
COCCCNC1=C(Cl)C(=O)c2ccccc2C1=O | -12 | -14 | 1 | 11 | nt
Cc1cc(N2C(=O)c3ccc(C(=O)Nc4ccc(O)cc4C(=O)O)cc3C2=O)no1 | -1 | 32* | -1 | 0 | -8
Nc1nonc1-n1nnc(C(=O)N/N=C/c2ccc(O)cc2)c1CN1CCCCCC1 | -64* | 0 | -1 | 83* | 11
Oc1ccc(Nc2nc(-c3ccccc3O)nc3ccccc23)cc1 | 0 | 49* | 2 | -3 | 3
COC(=O)Cc1ccc(NC(=O)c2ccc(NC(=O)c3ccco3)cc2)cc1 | -3 | -1 | 3 | 2 | -4
C/C=C/c1ccc(O)c(OC)c1 | nt | 0 | 0 | -2 | 2
COC(=O)c1ccc(COc2ccccc2/C=C/C(=O)c2ccc(OCC(=O)O)cc2)cc1 | -8 | 50* | -1 | -2 | -2
CCOc1ccc(NS(=O)(=O)c2ccc(C(=O)NCC(C)(C)N3CCOCC3)cc2)cc1 | 2 | 1 | 0 | -1 | 2
CCn1c2ccc(Cl)cc2c2nc3ccccc3nc21 | 1 | 2 | nt | nt | nt
O=C1Nc2cc(C(=O)NCCCN3CCCC3)ccc2S/C1=C/c1ccccc1F | -67* | 1 | -1 | 42 | -1
Cc1cc(C=C2C(=O)c3ccccc3C2=O)c(C)n1-c1ccc(C(=O)O)cc1 | 0 | 32* | 4 | 2 | -4
CCCCCCCCCCOC(=O)Cn1c(COc2ccc(Cl)cc2)[n+](C)c2ccccc21 | -15 | 32* | 1 | 32 | 3
Cc1cccc(N2CCN(CCCNC(=O)c3ccc(NC(=O)C4=CSCCO4)cc3)CC2C)c1 (stereo not drawn) | 1 | 46* | -2 | -1 | -1
Cc1[nH]nc2c1C(c1ccc(O)cc1)C1=C(CC(C)(C)CC1=O)N2 (stereo not drawn) | -74* | 0 | 5 | 86* | 11
COc1ccc(C(=O)c2sc(NC(C)C)nc2N)cc1OC | nt | -1 | -3 | 91* | 2
COc1ccc(-c2nc(N)ncc2-c2ccccc2)c(O)c1 | 4 | 4 | 1 | 3 | -1
Cc1cc(O)ccc1NS(=O)(=O)c1ccc2c3c(cccc13)C(=O)N2 | -5 | 41* | 0 | 14 | 36
CCn1c(=O)n(CC)c2cc(S(=O)(=O)N3CCc4ccccc43)ccc21 | 0 | -2 | -3 | -2 | 8
Cc1sc2c(c1C)CN(C(C)(C)C)CN2C(=O)c1ccccc1 | 2 | 0 | 2 | nt | -4
O=C(Nc1nc2ccccc2s1)c1ccccc1 | 0 | 4 | -1 | 1 | 24
SMILES | GSK3beta inhib | STK33 inh | CDK5 inh | GSK3 alpha inh | DYRK1A inh
COc1ccccc1NS(=O)(=O)c1cc(NC(=O)c2ccc(NC(C)=O)cc2)ccc1N1CCOCC1 | nt | nt | -1 | nt | -1
CCc1ccccc1NS(=O)(=O)c1ccc2[nH]cc(C(=O)NC3CCCC3)c(=O)c2c1 | 1 | nt | 1 | nt | 1
Cc1ccc(C2C3=C(CC(C)(C)CC3=O)Nc3[nH]c(=S)[nH]c(=O)c32)cc1 (stereo not drawn) | -2 | -1 | 2 | nt | -5
Cc1cc(C=C2C(=O)c3ccccc3C2=O)c(C)n1-c1cccc(C(=O)O)c1 | -1 | 43* | 2 | -1 | 21
CC(C)CCNc1nc(N)c([N+](=O)[O-])c(NCCO)n1 | -67* | 3 | 2 | 80* | nt
Cc1cccc(-c2nc3ccccc3c3nncn23)c1 | 0 | 53* | 1 | 5 | 58*
COc1cccc(/C=C2/Sc3ccc(C(=O)NCCN4CCCC4)cc3NC2=O)c1 | -67* | 1 | 11 | 1 | 18
Cc1ccc(-c2onc3ccc(C=O)cc23)cc1 | -18 | 2 | 3 | 11 | 13
C=CCOC(=O)C1=C(C)NC(=O)NC1c1ccc(N(C)C)cc1 (stereo not drawn) | 1 | 0 | 0 | -2 | nt
O=C1CCNc2cc3ccccc3cc21 | 2 | 2 | -2 | 7 | 76*
N#Cc1c(-c2ccccc2Cl)c2c([nH]c1=O)-c1ccccc1OC2 | -10 | 3 | 0 | 55* | 2
COC(=O)C1=C(C)N(c2ccc(C)c(C)c2)/C(=C/c2ccc(O)cc2)C1=O | 3 | -1 | -2 | -1 | -2
Cc1nn(-c2nccs2)c2c1C(=O)CC(C)(C)C2Br (stereo not drawn) | nt | nt | 56* | nt | -1
Cc1cc(NC(=O)CN2CCN(c3ccccn3)CC2)ccc1Br | 1 | -2 | 1 | -2 | 0
COc1cccc(/C=C2/Sc3ccc(C(=O)NCCCN4CCCC4)cc3NC2=O)c1 | -83* | 11 | 20 | 84* | 20
COc1ccc2nc(NC(=O)CSc3nccc(C)n3)sc2c1 | -15 | 3 | 1 | 15 | 43
Cc1[nH]nc2c1C(c1ccsc1)C1=C(CC(C)(C)CC1=O)N2 (stereo not drawn) | -77* | 4 | 9 | 84* | 8
O=c1c(-c2ccccc2)c(-c2ccccc2)oc2cc(O)cc(O)c12 | -4 | -2 | 1 | 7 | 46
CCCC1=C(C(=O)OCC)C(c2sccc2C)n2ncnc2N1 (stereo not drawn) | -34 | 1 | -3 | 78* | -3
N#CC1=C2SCN(c3ccc(F)cc3)CN2C(=O)CC1c1cccc(F)c1 (stereo not drawn) | -1 | 0 | -1 | 56* | 6
COc1ccc(/C=C/c2nc3ccccc3n2C)cc1 | -38 | 50* | 29 | 45 | 30
CCOC(=O)N1CCN(C(=O)CSc2nc3ccccc3c(=O)n2-c2ccccc2)CC1 | 2 | -1 | 0 | -4 | 9
COc1c(-c2ccc(O)c(O)c2)oc2cc(O)cc(O)c2c1=O | 1 | 18 | 10 | 90* | 85*
CNC(=O)NC(=O)CSc1nc(-c2cccs2)c(C#N)c(=O)[nH]1 | -75* | nt | 1 | nt | 6
Nc1nc(Nc2ccc(Cl)cc2)nc(NCCO)c1[N+](=O)[O-] | -16 | 3 | nt | 55* | nt
CCN1CCN(c2cc(C)c3cc(NC(=O)c4ccncc4)ccc3n2)CC1 | 3 | 0 | 1 | 0 | 1
O=C(Nc1nc2c(Cl)ccc(Cl)c2s1)C1CC1 | 5 | 0 | 1 | 1 | 9
COc1ccc(C(=O)N2CCN(c3ccc(C)cc3)CC2)cc1OC | 0 | -1 | -5 | 2 | 5
CC1CCCCN1CCNC(=O)c1cc2c(=O)n(C)c3ccccc3c2n1C (stereo not drawn) | 0 | 4 | 1 | 0 | 50*
CCN(CC)Cc1c(C(=O)N/N=C/c2cccs2)nnn1-c1nonc1N | -3 | -1 | 2 | 76* | 14
